Consider two compounds from ChEMBL document CHEMBL4351014, “Bis(het)aryl-1,2,3-triazole quinuclidines as α7 nicotinic acetylcholine receptor ligands: Synthesis, structure affinity relationships, agonism activity, [18F]-radiolabeling and PET study in rats” (Eur J Med Chem, 2019).

A short description of data set [1]: Drug uptake in rat brain cerebellum at 7.3 +/- 0.44 MBq, iv pretreated with alpha7 nAChR antagonist methyllycaconitine for 15 mins followed by compound addition and measured after 1 hr by gamma counting analysis. The format is organism-based. Conditions: in vivo; call rule not given here. The method in brief: (§1)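 Male Wistar rats (250-300 g, n=6 per group) under isoflurane received 0.3 mL tracer i.v. via the penis vein; MLA groups got methyllycaconitine 1 mg/kg i.v. 15 min before. Decapitated at 1 h. Frontal cortex, hippocampus, hypothalamus, striatum and cerebellum weighed and gamma counted (48% efficiency). %ID/g calculated against standard dilutions of the injectate, mean ± SEM.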

Data set [2] is described as follows: Stability of the compound in rat plasma measured up to 4 hrs by HPLC analysis. Conditions: read-out: Stability. Type of data set: ADME, organism-based. The method in brief:
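100 μL radiotracer mixed with 1 mL rat plasma at 37 °C. Acetonitrile added, organic layer filtered and analysed by radio-HPLC on a C18 column at 30 min, 1, 2 and 4 h. Repeated twice with different radiotracer preparations.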

A short description of data set [3]: Drug uptake in rat brain cerebellum at 7.3 +/- 0.44 MBq, iv and measured after 1 hr by gamma counting analysis. Type of data set: ADME, organism-based. Conditions: in vivo. The method in brief:
as §1

Data set [4] can be described thus: Ratio of drug uptake in rat brain frontal cortex to cerebellum at 7.3 +/- 0.44 MBq, iv and measured after 1 hr by gamma counting analysis. The format is ADME, organism-based. Conditions: in vivo.
Data set [5] in a line: Drug uptake in rat brain frontal cortex at 7.3 +/- 0.44 MBq, iv and measured after 1 hr by gamma counting analysis. Type of data set: ADME, organism-based. Conditions: in vivo. The method in brief:
as §1

Data set [6] is described as follows: Drug uptake in rat brain hypothalamus at 7.3 +/- 0.44 MBq, iv and measured after 1 hr by gamma counting analysis. Type of data set: ADME, organism-based. Conditions: in vivo. The method in brief:
as §1

A short description of data set [7]: Drug uptake in rat brain hippocampus at 7.3 +/- 0.44 MBq, iv pretreated with alpha7 nAChR antagonist methyllycaconitine for 15 mins followed by compound addition and measured after 1 hr by gamma counting analysis. Type of data set: organism-based. Conditions: in vivo. The method in brief:
as §1

The nature of data set [8]: Drug uptake in rat brain frontal cortex at 7.3 +/- 0.44 MBq, iv pretreated with alpha7 nAChR antagonist methyllycaconitine for 15 mins followed by compound addition and measured after 1 hr by gamma counting analysis. Type of data set: organism-based. Conditions: in vivo. The method in brief: as §1
A short description of data set [9]: Drug uptake in rat brain hypothalamus at 7.3 +/- 0.44 MBq, iv pretreated with alpha7 nAChR antagonist methyllycaconitine for 15 mins followed by compound addition and measured after 1 hr by gamma counting analysis. Type of data set: organism-based. Conditions: in vivo. The method in brief: as §1
Data set [10] in a line: Ratio of drug uptake in rat brain hippocampus to cerebellum at 7.3 +/- 0.44 MBq, iv and measured after 1 hr by gamma counting analysis. Type of data set: ADME, organism-based. Conditions: in vivo.
The nature of data set [11]: Drug uptake in rat brain striatum at 7.3 +/- 0.44 MBq, iv pretreated with alpha7 nAChR antagonist methyllycaconitine for 15 mins followed by compound addition and measured after 1 hr by gamma counting analysis. The format is organism-based. Conditions: in vivo. The method in brief:
as §1

The nature of data set [12]: Drug uptake in rat brain at 37MBq, iv administrated and measured during 71 mins of acquisition by PET-CT analysis. The format is ADME, organism-based. Conditions: in vivo. The method in brief:
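Rats given a 37 MBq i.v. bolus and scanned on a microPET-CT for 71 min. Images reconstructed by 2-D OSEM; summed frames from 49-71 min shown.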

Data set [13] is described as follows: Drug uptake in rat brain hippocampus at 7.3 +/- 0.44 MBq, iv and measured after 1 hr by gamma counting analysis. Conditions: in vivo. The format is ADME, organism-based. The method in brief: as §1
The nature of data set [14]: Drug uptake in rat brain striatum at 7.3 +/- 0.44 MBq, iv and measured after 1 hr by gamma counting analysis. Conditions: in vivo. Type of data set: ADME, organism-based. The method in brief:
as §1

Data set [15] can be described thus: Ratio of drug uptake in rat brain striatum to cerebellum at 7.3 +/- 0.44 MBq, iv and measured after 1 hr by gamma counting analysis. The format is ADME, organism-based. Conditions: in vivo.
Data set [16] can be described thus: Drug uptake in rat brain hippocampus at 6.5 +/- 0.46 MBq, iv pretreated with alpha7 nAChR antagonist methyllycaconitine for 15 mins followed by compound addition and measured after 1 hr by gamma counting analysis. Conditions: in vivo. The format is organism-based. The method in brief: as §1
Data set [17] is described as follows: Drug uptake in rat brain cerebellum at 6.5 +/- 0.46 MBq, iv and measured after 1 hr by gamma counting analysis. Type of data set: ADME, organism-based. Conditions: in vivo. The method in brief:
as §1

A short description of data set [18]: Drug uptake in rat brain frontal cortex at 6.5 +/- 0.46 MBq, iv pretreated with alpha7 nAChR antagonist methyllycaconitine for 15 mins followed by compound addition and measured after 1 hr by gamma counting analysis. The format is organism-based. Conditions: in vivo. The method in brief:
as §1

Data set [19] can be described thus: Drug uptake in rat brain hypothalamus at 6.5 +/- 0.46 MBq, iv pretreated with alpha7 nAChR antagonist methyllycaconitine for 15 mins followed by compound addition and measured after 1 hr by gamma counting analysis. Type of data set: organism-based. Conditions: in vivo. The method in brief: as §1
The nature of data set [20]: Drug uptake in rat brain hippocampus at 6.5 +/- 0.46 MBq, iv and measured after 1 hr by gamma counting analysis. Type of data set: ADME, organism-based. Conditions: in vivo. The method in brief: as §1
Data set [21] in a line: Drug uptake in rat brain frontal cortex at 6.5 +/- 0.46 MBq, iv and measured after 1 hr by gamma counting analysis. The format is ADME, organism-based. Conditions: in vivo. The method in brief: as §1
Data set [22] is described as follows: Stability of the compound in 100% ethanol measured up to 4 hrs by HPLC analysis. Type of data set: physicochemical.
Data set [23] can be described thus: Drug uptake in rat brain hypothalamus at 6.5 +/- 0.46 MBq, iv and measured after 1 hr by gamma counting analysis. Conditions: in vivo. Type of data set: ADME, organism-based. The method in brief: as §1
Data set [24] in a line: Ratio of drug uptake in rat brain frontal cortex to cerebellum at 6.5 +/- 0.46 MBq, iv and measured after 1 hr by gamma counting analysis. Conditions: in vivo. The format is ADME, organism-based.
Data set [25] is described as follows: Drug uptake in rat brain striatum […], iv and measured after 1 hr by gamma counting analysis. Conditions: in vivo. The format is ADME, organism-based. The method in brief:
as §1

Data set [26] can be described thus: Drug uptake in rat brain striatum at 6.5 +/- 0.46 MBq, iv pretreated with alpha7 nAChR antagonist methyllycaconitine for 15 mins followed by compound addition and measured after 1 hr by gamma counting analysis. The format is organism-based. Conditions: in vivo. The method in brief:
as §1

Data set [27] in a line: Stability of the compound in 0.9% sodium chloride/ethanol solution by HPLC analysis. The format is physicochemical.
Data set [28] can be described thus: Drug uptake in rat brain cerebellum at 6.5 +/- 0.46 MBq, iv pretreated with alpha7 nAChR antagonist methyllycaconitine for 15 mins followed by compound addition and measured after 1 hr by gamma counting analysis. Type of data set: organism-based. Conditions: in vivo. The method in brief:
as §1

`[18F]c1ccc(-c2ccc(-c3cn([C@H]4CN5CCC4CC5)nn3)s2)cn1`: the Drug uptake result is reported as “Active” in [1]; 0.58 % ID/g in data set [3]; 0.85 % ID/g in data set [5]; 0.59 % ID/g in [6]; “Active” in [7]; “Active” in data set [8]. The Drug uptake entry is on record as “Active” in [9]; “Active” in data set [11]; “Active” in [12]; 0.78 % ID/g in data set [13]; 0.76 % ID/g in data set [14]. Moreover, the remaining at 4 h in data set [2] is more than 95%. Also, the figures for the Ratio in data set [4], in data set [10] and in [15] were 1.47, 1.34 and 1.31, respectively.

Take `[18F]Cc1ccc(-c2ccc(-c3cn([C@H]4CN5CCC4CC5)nn3)s2)cc1`: in data set [2], the remaining at 4 h is more than 95%. Also, the Drug uptake result was “Active” in data set [16]; 0.44 % ID/g in data set [17]; “Active” in [18]; “Active” in data set [19]; 0.43 % ID/g in [20]; 0.56 % ID/g in [21]. The Drug uptake in data set [23] is recorded as 0.42 % ID/g; in data set [25], 0.44 % ID/g; in [12], “Active”; in data set [26] it was “Active”; in data set [28], “Active”. Further, the results for the Stability result in data set [22] and in data set [27] were “Stable” and “Unstable”, respectively. In addition, the Ratio in data set [24] came out at 1.29.
